Screens (PubChem)
MT1-MMP act inh – blockers of MT1-MMP proenzyme processing, primary screen, HT1080 RFP-PRO-GFP cells, GFP/RFP fluorescence; GFP/RFP ratio change, % at 20 µM; hit rate 0.061% among 360,000; GFP/RFP ratio fluorescence, overnight; percent of plate control window, DMSO zero; Matrix metalloproteinase-14 (Homo sapiens), P50281;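 active = GFP/RFP ratio change of at least 30% with cell ATP level not reduced by more than half and red fluorescence within 50% of control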
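Compound: 20 µM single dose, 1% DMSO / System: HT1080 RFP-PRO-GFP cells / Controls: DMSO and RFP-L50D-GFP cell wells / Read-out basis: GFP/RFP fluorescence ratio / Schedule: overnight compound exposure at 37 °C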
MPTP inh – mitochondrial permeability transition pore inhibitors, primary screen, biochemical, isolated mouse mitochondria, absorbance. hit rate 1.4% among 360,000. Ca2+ swelling absorbance, 30 min. AID 602449, 2012. inhibition, % at 10 µM;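 active = inhibition of 50% or more, scaled per plate between neutral and stimulator controls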;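 also: 0% = DMSO wells given calcium and 100% = 1 mM EGTA wells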
SKN-1 inh – suppressors of acrylamide-induced Pgst-4::GFP reporter in worms, primary screen, SKN-1 inhibitor project, whole organism, uHTS, GFP/RFP fluorescence ratio, strain VP596; C. elegans VP596 Pgst-4::GFP/RFP ratio, 24 h; inhibition, % at 21.8 µM; hit rate 0.49% among 360,000;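 active = interference check ratio from 0.5 to 1.5 plus GFP to RFP signal ratio inhibition reaching or exceeding a fixed threshold, cut at about 30% in these data, passing the limit was not always enough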
ATG4B inhibitor – ATG4B protease inhibitors, primary screen, biochemical, fluorescence, uHTS; Cysteine protease ATG4B (Homo sapiens), Q9Y4P1; inhibition, % at 8.33 µM; ATG4B cleavage of LC3-PLA2, NBD-HPC fluorescence, 1 h; hit rate 0.51% among 340,000; in the data active = inhibition above about 40%
Target sequence (Q9Y4P1 whole entry, looked up): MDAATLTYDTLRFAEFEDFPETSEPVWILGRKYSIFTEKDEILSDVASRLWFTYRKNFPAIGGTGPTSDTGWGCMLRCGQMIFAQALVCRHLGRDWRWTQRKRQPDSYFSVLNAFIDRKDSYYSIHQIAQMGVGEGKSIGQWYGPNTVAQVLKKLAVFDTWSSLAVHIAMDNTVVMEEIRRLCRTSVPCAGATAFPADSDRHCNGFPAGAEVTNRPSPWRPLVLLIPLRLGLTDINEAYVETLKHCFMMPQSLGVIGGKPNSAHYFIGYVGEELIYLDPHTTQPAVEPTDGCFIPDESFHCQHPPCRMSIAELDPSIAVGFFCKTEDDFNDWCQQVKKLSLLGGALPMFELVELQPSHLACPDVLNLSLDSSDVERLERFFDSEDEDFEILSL
Rh123 counter – fluorescence retest of MPTP screen hits in isolated mitochondria, single concentration | shares compounds with MPTP inh | membrane potential, Rhodamine 123 fluorescence | inhibition, % at 10 µM | hit rate 78% among 5,000; in the data active = inhibition above about 22%;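 also: 0% = DMSO vehicle and 100% = positive control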
MPTP abs DR – mitochondrial permeability transition pore inhibitors, dose response, biochemical, absorbance, uHTS hits; shares compounds with MPTP inh; isolated mitochondria swelling; IC50, µM; hit rate 58% among 780; in the data active = IC50 below about 20 µM
MPTP cs DR – fluorescent counter-screen in isolated mitochondria, dose response, counter-screen for MPTP inhibitor project, biochemical, fluorescence, uHTS hits; IC50, µM; isolated mitochondria counterscreen, fluorescence read-out; hit rate 49% among 780; shares compounds with MPTP inh; in the data active = IC50 below about 80 µM
Active calls of the source: *; i = inactive; nt = no result shown. Only some compounds are listed: those with a hit (about 2.3% of all), similar ones and a draw of the others.

SMILES | MT1-MMP act inh | MPTP inh | SKN-1 inh | ATG4B inhibitor | Rh123 counter | others
O=C(Nc1ccccc1)c1sc2cc(C(F)(F)F)cnc2c1-c1cccs1 | 1.3 | 3.1 | 19.9 | 5.4 | nt
N#C/C(=C/c1ccc(Sc2nc3ccccc3[nH]2)o1)c1cccc(F)c1 | -5.9 | 85.1* | 8.9 | -1.8 | 86.7*
CN(C)CCCNc1ncnc2c1c(-c1ccccc1)cn2-c1ccccc1 | -12.2 | 59.4* | -4.5 | -7.8 | -5.8 | MPTP abs DR=i;MPTP cs DR=>80
Clc1ccc(C=NNc2ccccn2)c(Cl)c1 | 3.3 | 0.7 | 19.7 | 1.6 | nt
O=C(Nc1ccc(F)cc1)Nc1cccc(Br)c1 | 4.8 | 88.9* | -1.7 | -10.5 | 91.1*
O=C(COc1c(F)c(F)c(C(F)(F)F)c(F)c1F)Nc1ccc(N2CCOCC2)c(Cl)c1 | 9.3 | 90.2* | -16.7 | 16.1 | 78.0*
O=C1NC(=O)C(Cc2ccc(Cl)cc2)(c2ccccc2)N1 (stereo not drawn) | 3.5 | -0.6 | -12.5 | 2.5 | nt
Cc1cc(Nc2cccc(F)c2)nc(NCc2ccccc2)n1 | -6.4 | 92.4* | 7.1 | 15.5 | 73.4*
O=C(Nc1nc2ccccc2s1)C1CCN(S(=O)(=O)c2cc([N+](=O)[O-])ccc2Cl)CC1 | 1.4 | 95.4* | -10.6 | -8.9 | 77.4*
O=C(NC(NC(=S)Nc1cc(Cl)ccc1Cl)C(Cl)(Cl)Cl)c1ccco1 (stereo not drawn) | -0.2 | 81.9* | 14.3 | 14.3 | 72.5*
CCOC(=O)Cn1cc(C#N)c2cccc(CC)c21 | 0.5 | 0.7 | -4.6 | -3.9 | nt
O=C(CCc1nc(-c2ccccc2F)no1)NC1CCN(Cc2ccccc2)CC1 | 2.3 | 2.6 | 14.3 | -1.9 | nt
COc1ccc2nc(-c3ccc(F)cc3)sc2c1 | -1.2 | 1.8 | 34.4 | 0.8 | nt
Oc1c(Cl)cc(Cl)cc1/C=N/NC(=S)NC1CC2C=CC1C2 (stereo not drawn) | -7.0 | 88.7* | 8.4 | 15.1 | 62.5*
C=CCn1c(=O)c2ccccc2n2c(SCc3nc4ccccc4s3)nnc12 | -1.4 | -1.1 | 17.7 | -13.1 | nt
CC(=O)N1CCN(c2ccc(NC(=S)NC(=O)COc3ccc(C(C)(C)C)cc3)cc2)CC1 | -2.7 | 88.2* | 12.7 | -2.2 | 87.8*
CC(C)(C)C(=O)Nc1ccc(Sc2ccc([N+](=O)[O-])cc2)cc1 | nt | 95.6* | 9.7 | 4.1 | 93.4*
Cc1ccc(COC(=O)c2cccc(S(=O)(=O)N3CCCCCC3)c2)cc1 | -2.7 | 0.9 | -3.8 | -9.6 | nt
Cc1ccc(N2C(=O)CC(Sc3ccccc3C(=O)O)C2=O)cc1C (stereo not drawn) | 7.1 | 0.0 | -0.6 | -6.1 | nt
CC[C@H](C)Cc1cn([C@@H](CCCN=C(N)N)C(=O)NCCCCCCCCCCC(=O)N2CCNCC2)nn1 | 0.3 | 86.0* | -27.6 | 3.4 | -14.5 | MPTP abs DR=11.1*;MPTP cs DR=75.7*
Cc1c(C(=O)O)cccc1-c1ccc(/C=N/n2cnnc2)o1 | -2.8 | -0.6 | -9.1 | -7.3 | nt
Cn1nc(C(F)(F)F)c2cc(C(=O)Nc3ccc(C(F)(F)F)cc3)sc21 | 0.0 | 91.2* | -1.6 | -4.6 | 75.4*
CCC(C)[C@@H](NC(=O)OC(C)(C)C)c1nnc(S(=O)(=O)Cc2cccc(C)c2)o1 (stereo partly drawn) | 6.4 | 90.7* | 1.0 | -12.4 | -3.8
CC(C)CC(=O)NC(NC(=S)Nc1ccccc1)C(Cl)(Cl)Cl (stereo not drawn) | -0.4 | 13.7 | -0.3 | 5.2 | nt
CC(C)(C)OC(=O)N1CCC[C@@H]1C(=O)NCc1ccccc1Cl | -8.0 | -1.0 | -1.7 | nt | nt
SMILES | MT1-MMP act inh | MPTP inh | SKN-1 inh | ATG4B inhibitor | Rh123 counter | others
S=C(NCc1ccco1)Nc1cccc(Cl)c1 | -0.8 | 59.9* | 2.9 | 7.2 | 72.7*
COc1cccc(C(C)(O)c2nc(-c3ccc(C)c(C)c3)cs2)c1 (stereo not drawn) | -2.1 | 14.7 | 26.2 | nt | nt
O=S(=O)(NCC1CCCO1)c1ccc(-c2ccc(S(=O)(=O)NCC3CCCO3)cc2)cc1 (stereo not drawn) | -4.2 | 86.4* | 10.0 | -6.2 | 100.7*
COc1ccccc1CCNC(=O)Nc1cccc([N+](=O)[O-])c1 | 4.6 | 68.1* | 11.4 | 11.8 | 77.1*
Oc1cccc(NC(=S)Nc2ccc(SC(F)F)cc2)c1 | 7.1 | 91.0* | 3.2 | 1.7 | 84.3*
CC(=O)c1c(C)[nH]c(C(=O)OCC(=O)N2CCN(S(=O)(=O)c3ccc(C)cc3)CC2)c1C | -0.5 | -2.3 | -2.3 | -15.5 | nt
COc1ccc(NC(=O)Nc2cccc(C(F)(F)F)c2)cn1 | 0.8 | 100.0* | -3.4 | -8.3 | 89.9*
COc1ccccc1-c1nc2ccccc2c(=O)n1NC(=O)c1cccs1 | -5.0 | 0.8 | -10.7 | -4.3 | nt
CN1CCN(C(=O)c2ccc3c(c2)NC(=O)/C(=C/c2ccccc2)S3)CC1 | -2.9 | -1.0 | 13.2 | 17.8 | nt
Nc1cccc(-c2cn3cc(C(F)(F)F)cc(Cl)c3n2)c1 | 7.0 | 1.6 | -21.6 | 13.8 | nt
CN(C)CCN1CCN(C2CN(Cc3cn(Cc4ccccc4)nn3)S(=O)(=O)C2)CC1 (stereo not drawn) | 3.2 | 0.6 | 8.8 | nt | nt
COc1cc(NC(=S)NCCC(c2ccccc2)c2ccccc2)c(OC)cc1Cl | 2.0 | 96.7* | 1.6 | 14.6 | 80.8*
Cc1ccc([C@H]2C[C@@H](O)[C@H](n3cc(C4CC4)nn3)CN2C(=O)C2CCCCC2)cc1 | 5.7 | -2.4 | 9.1 | nt | nt
COc1ccc(Cc2nc3ccc(C(=O)NC(C)c4cn(C)nc4C)cc3o2)cc1 (stereo not drawn) | 6.4 | -0.8 | 10.1 | -8.9 | nt
CCCN(C)C1CN(Cc2cn(Cc3ccc(OC)cc3)nn2)S(=O)(=O)C1 (stereo not drawn) | -0.3 | 0.2 | 11.5 | nt | nt
O=C(CSc1nc2cc(Cl)ccc2o1)NCCc1ccccc1 | 1.1 | -0.1 | -0.2 | -1.8 | nt
O=C(Nc1cccc(C(F)(F)F)c1)N1CCN(C(=O)Nc2cccc(C(F)(F)F)c2)CC1 | 3.1 | 63.6* | 9.9 | 0.9 | 71.0*
COc1ccc(C[C@H]2CN3C(=NC[C@@H]3C(C)C)N2CCNC(=O)c2ccc(C)c(Br)c2)cc1 | -2.5 | 68.8* | -6.8 | 2.5 | -3.7
COCCN1C[C@@H](CO)O[C@@H](n2cnc3c(NC(C)C)ncnc32)C1 | 2.1 | -0.8 | 16.6 | nt | nt
Fc1ccc(C2c3cccn3CCN2C(=S)Nc2cccc(Br)c2)cc1 (stereo not drawn) | 2.7 | 90.3* | 1.2 | 3.9 | 66.4*
CCC[C@@H](CN[C@@H](CNC)C(C)C)NCCCCc1ccccc1 | 4.1 | 1.0 | 5.2 | -4.0 | nt
CC1=NS(=O)(=O)NC(C)(C)C1 | -2.0 | -0.8 | -1.4 | -3.1 | nt
CNC(=S)Nc1ccc(C23CC4CC(CC(C4)C2)C3)cc1 | 1.4 | 52.3* | 12.5 | 11.0 | 65.6*
O=C1N/C(=C\c2ccc(O)cc2)C(=O)c2ccccc21 | -0.2 | 73.1* | 12.2 | -4.1 | -7.2
FC(F)(F)c1ccccc1Cc1c(-c2cccc(Br)c2)nc2ccc(Br)cn12 | -7.2 | 3.3 | 20.0 | nt | nt
Nc1nc2ccccc2cc1C(=O)NCCCCc1ccccc1 | 12.9 | 94.5* | 17.8 | nt | 104.4*
Cc1cc(=O)n2nc(N3CCCC(C(=O)NCc4cccc(Br)c4)C3)sc2n1 (stereo not drawn) | -1.4 | -0.1 | 4.6 | 18.5 | nt
